The test system of data set [1] is PC-3. The experiment in a line: Cytotoxicity against human PC-3 cells assessed as reduction in cell viability preincubated for 4 hrs in hypoxia and further incubated for 5 days in fresh medium by SRB assay. The class given is functional, cell-based.
Data set [2] in a line: Selectivity index, ratio of IC50 for human PC-3 cells under normoxic condition to IC50 human PC-3 cells under hypoxia condition incubated for 2 hrs followed by washed with fresh media incubated for 3 days by alamar blue assay. The format is functional. The method in brief: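 PC-3 hypoxia selectivity is the IC50 in air divided by the IC50 under N2. Both come from the 2 h exposure, wash, 3-day normoxic incubation and alamarBlue viability readout.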
(In general: Alamar Blue is a resazurin reagent that responds to reducing activity.)

The test system of data set [3] is DU-145. Briefly: Cytotoxicity against human DU145 cells assessed as reduction in cell viability incubated for 2 hrs under hypoxic condition followed washed with fresh media incubated for 3 days by alamar blue assay. The class given is functional, cell-based. The procedure, abridged:
(§1)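 Cells exposed to the mustards across a concentration range for 2 h under hypoxia (N2) or normoxia (air), then washed and incubated 3 days under normoxia. Viability was read with alamarBlue, and IC50 is reported as mean ± SEM.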

Data set [4] in a line: Lipophilicity, logD of compound at pH 7.4 by microscale shake flask method. The note with it: buffer. The class given is physicochemical. The method in brief: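 Distribution coefficient measured at pH 7.4 and reported as mean ± SEM from two or more independent experiments, each in triplicate.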
In data set [5] the test system is DU-145. The experiment in a line: Cytotoxicity against human DU145 cells assessed as reduction in cell viability incubated for 2 hrs under normoxic condition followed by washed with fresh media incubated for 3 days by alamar blue assay. The class given is functional, cell-based. The method in brief: as §1
Data set [6] deals with PC-3. Briefly: Cytotoxicity against human PC-3 cells assessed as reduction in cell viability incubated for 2 hrs under hypoxic condition followed by washed with fresh media incubated for 3 days by alamar blue assay. The class given is functional, cell-based. The method in brief: as §1
For data set [7], the system named is PC-3. The experiment in a line: Cytotoxicity against human PC-3 cells assessed as reduction in cell viability incubated for 2 hrs under normoxic condition followed by washed with fresh media incubated for 3 days by alamar blue assay. The class given is functional, cell-based. The procedure, abridged:
as §1

Regarding `CS(=O)(=O)OCCN(CCBr)c1c(C(=O)NCCO)cc([N+](=O)[O-])cc1[N+](=O)[O-]`, the IC50 in the data set with PC-3 [1] was found to be 7.3 µM; in the data set on DU-145 [3], 78 µM; in the data set on DU-145 [5], 210 µM; with PC-3 [6], 48 µM; in the data set on PC-3 [7] it was 320 µM. The “Ratio IC50” value in data set [2] was 6.7. Also, the logD in data set [4] is 0.8.
As for `CS(=O)(=O)OCCN(CCBr)c1c(C(=O)NCCC(=O)O)cc([N+](=O)[O-])cc1[N+](=O)[O-]`, the “Ratio IC50” value in data set [2] is 10. The IC50 with DU-145 [3] was found to be 56 µM; in the data set on DU-145 [5], 326 µM; with PC-3 [6], 41 µM; in the data set with PC-3 [7], 417 µM. Besides, in data set [4], the logD is reported as -0.71.
Turning to `Cc1ccc(S(=O)(=O)OCCN(CCBr)c2c(C(=O)NCCC(=O)O)cc([N+](=O)[O-])cc2[N+](=O)[O-])cc1`, in data set [2], the “Ratio IC50” value is 11. Also, the half-inhibitory concentration (IC50) is 54 µM with DU-145 [3], 363 µM with DU-145 [5], 42 µM in the data set with PC-3 [6] and 460 µM with PC-3 [7]. The compound also had a logD in data set [4] of 1.03.
On to `O=C(NCCO)c1cc([N+](=O)[O-])cc([N+](=O)[O-])c1N(CCBr)CCBr`, for which, in data set [2], the “Ratio IC50” value was found to be 7.4. Besides, the IC50 in the data set with DU-145 [3] was 80 µM; in the data set with DU-145 [5] it was 177 µM; in the data set on PC-3 [6], 26 µM; in the data set on PC-3 [7] it was 193 µM. The compound also came in with a logD in data set [4] of 1.7.
As for `Cc1ccc(S(=O)(=O)OCCN(CCBr)c2c(C(=O)NCCO)cc([N+](=O)[O-])cc2[N+](=O)[O-])cc1`, the “Ratio IC50” value in data set [2] is on record as 3.9. In addition, the IC50 was 28 µM in the data set on DU-145 [3], 108 µM with DU-145 [5], 37 µM in the data set on PC-3 [6] and 146 µM with PC-3 [7]. Moreover, the logD in data set [4] was 0.95.
As for `O=C(NCCO)c1cc([N+](=O)[O-])cc([N+](=O)[O-])c1N(CCBr)CCOS(=O)(=O)C(F)(F)F`, the “Ratio IC50” value in data set [2] was 5.8. In addition, the IC50 is 51 µM with DU-145 [3], 470 µM in the data set with DU-145 [5], 42 µM with PC-3 [6] and 245 µM in the data set with PC-3 [7]. The compound further came in with a logD in data set [4] of 0.33.
With `O=C(O)CCNC(=O)c1cc([N+](=O)[O-])cc([N+](=O)[O-])c1N(CCBr)CCOS(=O)(=O)C(F)(F)F`, the “Ratio IC50” value in data set [2] amounted to 3.9. The IC50 with DU-145 [3] amounted to 68 µM; in the data set with DU-145 [5], 480 µM; with PC-3 [6] it was 90 µM; in the data set on PC-3 [7], 350 µM. This compound also displayed a logD in data set [4] of 0.15.
Take `O=C(O)CCNC(=O)c1cc([N+](=O)[O-])cc([N+](=O)[O-])c1N(CCBr)CCBr`: the “Ratio IC50” value in data set [2] was found to be 6.5. Moreover, the IC50 was determined as 47 µM with DU-145 [3], 413 µM in the data set with DU-145 [5], 75 µM in the data set on PC-3 [6] and 490 µM with PC-3 [7]. This compound yielded a logD in data set [4] of 0.42.

In general, IC50 refers to the midpoint of a concentration-inhibition curve. As a reminder, the logD is lipophilicity at a set pH, counting ionised and neutral species.

The record behind these values is ChEMBL document CHEMBL4673308, “Synthesis and evaluation of new dinitrobenzamide mustards in human prostate cancer” (Bioorg Med Chem Lett, 2021).
